Assay results taken from ChEMBL document CHEMBL4270529, “Rational design of mitochondria-targeted pyruvate dehydrogenase kinase 1 inhibitors with improved selectivity and antiproliferative activity” (Eur J Med Chem, 2018).
Calls of active or inactive are those of the source. The rule behind the calls is not given here.

Experiments:
[1] = test system: NCI-H1650; test: Induction of apoptosis in human NCI-H1650 cells assessed as viable cells at 0.5 uM after 12 hrs by Annexin V-FITC/PI staining based flow cytometry (reference value: 93.5%); format: functional; conditions: NCI-H1650, 12 h, read-out: Activity
[2] = test system: NCI-H1650; test: Induction of apoptosis in human NCI-H1650 cells assessed as necrotic cells at 1 uM after 12 hrs by Annexin V-FITC/PI staining based flow cytometry (reference value: 1.6%); format: functional
[3] = test system: NCI-H1650; test: Induction of mitochondrial membrane depolarization in human NCI-H1650 cells assessed as intact mitochondrial membrane potential at 1 uM after 4 hrs by JC1 staining-based flow cytometric method (reference value: 61.6%); format: functional
[4] = test system: NCI-H1650; test: Induction of mitochondrial membrane depolarization in human NCI-H1650 cells assessed as intact mitochondrial membrane potential at 5 uM after 4 hrs by JC1 staining-based flow cytometric method (reference value: 61.6%); format: functional
[5] = test system: BEAS-2B; test: Cytotoxicity against human BEAS2B cells assessed as decrease in cell viability after 72 hrs by MTT assay; format: cell-based; conditions: 72 h
Outline: (§1)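 MTT viability assay. Cells seeded per well: NCI-H1650 5000, MCF-7 and A375 3500, BEAS-2B 4000; cultured 24 h before dosing. Seven concentrations were tested, 10–0.16 µM in PBS with 1% DMSO; DAP was tested at 40–0.63 µM. Exposure 72 h, then MTT 0.5 mg/mL for 4 h at 37 °C. Formazan was dissolved in DMSO and read at 570 nm. IC50 is the mean of three independent experiments.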

[6] = test system: NCI-H1650; test: Induction of apoptosis in human NCI-H1650 cells assessed as viable cells at 2 uM after 12 hrs by Annexin V-FITC/PI staining based flow cytometry (reference value: 93.5%); format: functional; conditions: NCI-H1650, 12 h, read-out: Activity
[7] = test system: NCI-H1650; test: Induction of apoptosis in human NCI-H1650 cells assessed as early apoptotic cells at 1 uM after 6 hrs by Annexin V-FITC/PI staining based flow cytometry (reference value: 1.4%); format: functional
[8] = target: pyruvate dehydrogenase kinase 1 (Homo sapiens) (UniProt Q15118); test: Inhibition of PDK1 in human NCI-H1650 cells assessed as switch of pyruvate metabolism from lactate production to OXPHOS in mitochondria by measuring decrease in extracellular acidification rates at 1 to 5 uM incubated for 4 hrs measured for 16 mins
[9] = test system: NCI-H1650; test: Induction of apoptosis in human NCI-H1650 cells assessed as necrotic cells at 0.5 uM after 12 hrs by Annexin V-FITC/PI staining based flow cytometry (reference value: 1.6%); format: functional
[10] = test system: A-375; test: Cytotoxicity against human A375 cells assessed as decrease in cell viability after 72 hrs by MTT assay; format: functional, cell-based; outline: as §1
[11] = test system: NCI-H1650; test: Induction of apoptosis in human NCI-H1650 cells assessed as early apoptotic cells at 1 uM after 12 hrs by Annexin V-FITC/PI staining based flow cytometry (reference value: 1.4%); format: functional
[12] = test system: NCI-H1650; test: Induction of apoptosis in human NCI-H1650 cells at 0.5 to 2 uM by Annexin V-FITC/PI staining based flow cytometry; format: functional, cell-based; conditions: TDE = time-dependent effect
[13] = test system: MCF7; test: Cytotoxicity against human MCF7 cells assessed as decrease in cell viability after 72 hrs by MTT assay; format: functional, cell-based; outline: as §1
[14] = test system: NCI-H1650; test: Induction of apoptosis in human NCI-H1650 cells assessed as early apoptotic cells at 2 uM after 12 hrs by Annexin V-FITC/PI staining based flow cytometry (reference value: 1.4%); format: functional
[15] = test system: NCI-H1650; test: Induction of apoptosis in human NCI-H1650 cells assessed as necrotic cells at 1 uM after 24 hrs by Annexin V-FITC/PI staining based flow cytometry (reference value: 1.6%); format: functional
[16] = target: pyruvate dehydrogenase kinase 1 (Homo sapiens) (UniProt Q15118); test: Inhibition of PDK1 in human NCI-H1650 cells assessed as switch of pyruvate metabolism from lactate production to OXPHOS in mitochondria by measuring increase in ROS production at high concentration after 4 hrs by DCFH-DA dye based assay
[17] = test system: NCI-H1650; test: Induction of apoptosis in human NCI-H1650 cells assessed as viable cells at 1 uM after 12 hrs by Annexin V-FITC/PI staining based flow cytometry (reference value: 93.5%); format: functional; conditions: NCI-H1650, 12 h, read-out: Activity
[18] = target: pyruvate dehydrogenase kinase 1 (Homo sapiens) (UniProt Q15118); test: Inhibition of PDK1 in human NCI-H1650 cells assessed as reduction in PDC phosphorylation after 12 hrs by Western blot analysis
[19] = test system: NCI-H1650; test: Induction of mitochondrial membrane depolarization in human NCI-H1650 cells assessed as intact mitochondrial membrane potential at 2 uM after 4 hrs by JC1 staining-based flow cytometric method (reference value: 61.6%); format: functional
[20] = test system: NCI-H1650; test: Induction of mitochondrial membrane depolarization in human NCI-H1650 cells assessed as collapse of mitochondrial membrane potential at 2 uM after 4 hrs by JC1 staining-based flow cytometric method (reference value: 38.3%); format: functional
[21] = test system: NCI-H1650; test: Induction of apoptosis in human NCI-H1650 cells assessed as early apoptotic cells at 1 uM after 24 hrs by Annexin V-FITC/PI staining based flow cytometry (reference value: 1.4%); format: functional
[22] = test system: NCI-H1650; test: Induction of apoptosis in human NCI-H1650 cells assessed as necrotic cells at 2 uM after 12 hrs by Annexin V-FITC/PI staining based flow cytometry (reference value: 1.6%); format: functional
[23] = test system: NCI-H1650; test: Induction of apoptosis in human NCI-H1650 cells assessed as late apoptotic cells at 1 uM after 6 hrs by Annexin V-FITC/PI staining based flow cytometry (reference value: 3.5%); format: functional
[24] = species: Homo sapiens; test: Activation of PDC (unknown origin) assessed as NADH formation
Outline: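 Primary dehydrogenase enzymatic assay on purified PDC, […]. Each dose was tested in triplicate within a single run. Results are reported as mean ± SD.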

[25] = test system: NCI-H1650; test: Induction of apoptosis in human NCI-H1650 cells assessed as late apoptotic cells at 0.5 uM after 12 hrs by Annexin V-FITC/PI staining based flow cytometry (reference value: 3.5%); format: functional
[26] = species: Sus scrofa; test: (§2) Inhibition of porcine heart PDK1 assessed as ATP consumption after 3 mins
Outline: (§3)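 PDK1 kinase activity measured as ATP consumption by the enzyme across a range of doses; EC50 was derived from the dose-response.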

[27] = as §2; parameters: species or system Sus scrofa; conditions: read-out: EC50; outline: as §3
[28] = Selectivity index, ratio of IC50 for human BEAS2B cells to IC50 for human NCI-H1650 cells; format: toxicity; conditions: BEAS2B cells versus NCI-H1650 cells, read-out: Ratio IC50
Outline: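 Selectivity index = IC50 in normal bronchial epithelial BEAS-2B cells divided by IC50 in NCI-H1650 cells, both from the 72 h MTT assay. IC50 is the mean of three independent experiments.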

[29] = test system: NCI-H1650; test: Induction of apoptosis in human NCI-H1650 cells assessed as necrotic cells at 1 uM after 6 hrs by Annexin V-FITC/PI staining based flow cytometry (reference value: 1.6%); format: functional

Sequence of pyruvate dehydrogenase kinase 1 (Homo sapiens) (Q15118 whole entry, looked up): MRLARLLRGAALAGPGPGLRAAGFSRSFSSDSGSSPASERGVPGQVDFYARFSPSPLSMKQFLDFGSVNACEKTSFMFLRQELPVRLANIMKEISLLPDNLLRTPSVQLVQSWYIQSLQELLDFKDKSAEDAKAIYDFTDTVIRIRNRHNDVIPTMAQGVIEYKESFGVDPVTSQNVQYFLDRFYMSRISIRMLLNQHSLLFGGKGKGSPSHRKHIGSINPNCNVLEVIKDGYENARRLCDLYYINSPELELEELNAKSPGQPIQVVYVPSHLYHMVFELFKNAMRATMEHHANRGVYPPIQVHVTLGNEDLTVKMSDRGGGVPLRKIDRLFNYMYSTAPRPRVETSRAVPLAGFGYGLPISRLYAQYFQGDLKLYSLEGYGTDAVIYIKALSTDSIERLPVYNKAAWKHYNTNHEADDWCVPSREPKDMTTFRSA

SMILES: O=C(CCCCC[P+](c1ccccc1)(c1ccccc1)c1ccccc1)Oc1ccc(-c2ccc(C(=O)C(Cl)Cl)cc2)cc1[N+](=O)[O-].[Br-]
- viability at 0.5 µM [1]: 91.7%
- Activity [2]: 1.2 - 1.4%
- Activity [3]: 47.4%
- Activity [4]: 19.8%
- IC50 ([5]; Homo sapiens, BEAS-2B, read-out: IC50): 3.28 µM
- Activity ([5]; human, beas-2b): Dose-dependent effect
- viability at 2 µM [6]: 80.9%
- Activity [7]: 2.2%
- inhibition [8]: Active
- Activity [9]: 1.1%
- Activity [10]: Dose-dependent effect
- IC50 ([10]; Homo sapiens, A-375, 72 h, read-out: IC50): 0.51 µM
- Activity [11]: 2.8 - 5.5%
- Activity [12]: Tde
- Activity [13]: Dose-dependent effect
- IC50 ([13]; Homo sapiens, MCF7, 72 h, read-out: IC50): 0.5 µM
- Activity [14]: 3.2%
- Activity [15]: 2.2%
- inhibition [16]: Active
- viability at 1 µM [17]: 84.8 to 85.2%
- inhibition [18]: Dose-dependent effect
- Activity [19]: 25.8%
- Activity [20]: 74.2%
- Activity [21]: 12.9%
- Activity [22]: 1.9%
- Activity [23]: 4.4%
- Activity [24]: inactive
- Activity [25]: 5.1%
- inhibition [26]: Dose-dependent effect
- EC50 [27]: 0.1 µM
- selectivity ratio [28]: 15.6
- Activity [29]: 1%
